Measurements taken from ChEMBL document CHEMBL1123566, “Synthesis and cardiac electrophysiological activity of 2- and 3-[(substituted phenyl)alkyl]quinuclidines. Structure-activity relationships” (1987).

Key:
Canis familiaris [1] = experiment: Heart rate was determined by intraduodenal administration of two dosages of 30 mg/kg of compound in anesthetized dogs. Value was reported for experiment 1; type: functional, Canis lupus familiaris
How it was run: (§1)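 Anesthetized dogs; compound given intraduodenally, generally as two doses, the second a cumulative (high) dose. LV functional refractory period and conduction time measured 15, 30 and 45 min after dosing; heart rate and blood pressure measured during nonpacing intervals. Values are % change from control, given per individual animal. Active if FRP or CT prolonged by ≥12%.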

Canis familiaris [2] = experiment: Heart rate was determined by intraduodenal administration of two dosages of 30 mg/kg of compound in anesthetized dogs. Value was reported for experiment 2; type: functional, Canis lupus familiaris; how it was run: as §1
Canis familiaris [3] = experiment: Heart rate was determined by intraduodenal administration of two dosages of 30 mg/kg of compound in anesthetized dogs. Value was reported for experiment 3; type: functional, Canis lupus familiaris; how it was run: as §1
Canis familiaris [4] = experiment: Conduction time was determined by intraduodenal administration of 30 mg/kg (high dose) of compound in anesthetized dogs. Value was reported for experiment 1; type: functional, Canis lupus familiaris; how it was run: as §1
Canis familiaris [5] = experiment: Conduction time was determined by intraduodenal administration of 30 mg/kg (high dose) of compound in anesthetized dogs. Value was reported for experiment 2; type: functional, Canis lupus familiaris; how it was run: as §1
Canis familiaris [6] = experiment: Conduction time was determined by intraduodenal administration of 30 mg/kg (high dose) of compound in anesthetized dogs. Value was reported for experiment 3; type: functional, Canis lupus familiaris; how it was run: as §1
Canis familiaris [7] = experiment: Conduction time was determined by intraduodenal administration of 10 mg/kg (low dose) of compound in anesthetized dogs. Value was reported for experiment 1; type: functional, Canis lupus familiaris; how it was run: as §1
Canis familiaris [8] = experiment: Conduction time was determined by intraduodenal administration of 10 mg/kg (low dose) of compound in anesthetized dogs. Value was reported for experiment 2; type: functional, Canis lupus familiaris; how it was run: as §1
Canis familiaris [9] = experiment: Conduction time was determined by intraduodenal administration of 10 mg/kg (low dose) of compound in anesthetized dogs. Value was reported for experiment 3; type: functional, Canis lupus familiaris; how it was run: as §1
Canis familiaris [10] = experiment: Heart rate was determined by intraduodenal administration of two dosages of 10 mg/kg of compound in anesthetized dogs. Value was reported for experiment 1; type: functional, Canis lupus familiaris; how it was run: as §1
Canis familiaris [11] = experiment: Heart rate was determined by intraduodenal administration of two dosages of 10 mg/kg of compound in anesthetized dogs. Value was reported for experiment 2; type: functional, Canis lupus familiaris; how it was run: as §1
Canis familiaris [12] = experiment: Heart rate was determined by intraduodenal administration of two dosages of 10 mg/kg of compound in anesthetized dogs. Value was reported for experiment 3; type: functional, Canis lupus familiaris; how it was run: as §1
Canis familiaris [13] = experiment: Left ventricular refractory period was determined by intraduodenal administration of 10 mg/kg (low dose) of compound in anesthetized dogs. Value was reported for experiment 1; type: functional, Canis lupus familiaris, Cardiac ventricle
How it was run: (§2)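 Anesthetized dogs received two intraduodenal doses, the second cumulative (low dose/high dose). Left ventricular FRP and CT were measured 15, 30 and 45 min after dosing. Heart rate and mean blood pressure were taken during nonpacing intervals. Values are percent change from control. The vehicle was 5% dextrose in water/tragacanth. Activity was defined as ≥12% prolongation of FRP or CT.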

Canis familiaris [14] = experiment: Left ventricular refractory period was determined by intraduodenal administration of 10 mg/kg (low dose) of compound in anesthetized dogs. Value was reported for experiment 2; type: functional, Canis lupus familiaris, Cardiac ventricle; how it was run: as §2
Canis familiaris [15] = experiment: Left ventricular refractory period was determined by intraduodenal administration of 10 mg/kg (low dose) of compound in anesthetized dogs. Value was reported for experiment 3; type: functional, Canis lupus familiaris, Cardiac ventricle; how it was run: as §2
Canis familiaris [16] = experiment: Left ventricular refractory period was determined by intraduodenal administration of 30 mg/kg (high dose) of compound in anesthetized dogs. Value was reported for experiment 1; type: functional, Canis lupus familiaris, Cardiac ventricle; how it was run: as §2
Canis familiaris [17] = experiment: Left ventricular refractory period was determined by intraduodenal administration of 30 mg/kg (high dose) of compound in anesthetized dogs. Value was reported for experiment 2; type: functional, Canis lupus familiaris, Cardiac ventricle; how it was run: as §2
Canis familiaris [18] = experiment: Left ventricular refractory period was determined by intraduodenal administration of 30 mg/kg (high dose) of compound in anesthetized dogs. Value was reported for experiment 3; type: functional, Canis lupus familiaris, Cardiac ventricle; how it was run: as §2
Canis familiaris [19] = experiment: Mean arterial blood pressure was determined by intraduodenal administration of two dosages of 30 mg/kg of compound in anesthetized dogs. Value was reported for experiment 1; type: functional, Canis lupus familiaris; how it was run: as §2
Canis familiaris [20] = experiment: Mean arterial blood pressure was determined by intraduodenal administration of two dosages of 30 mg/kg of compound in anesthetized dogs. Value was reported for experiment 2; type: functional, Canis lupus familiaris; how it was run: as §2
Canis familiaris [21] = experiment: Mean arterial blood pressure was determined by intraduodenal administration of two dosages of 30 mg/kg of compound in anesthetized dogs. Value was reported for experiment 3; type: functional, Canis lupus familiaris
Canis familiaris [22] = experiment: Mean arterial blood pressure was determined by intraduodenal administration of two dosages of 10 mg/kg of compound in anesthetized dogs. Value was reported for experiment 1; type: functional, Canis lupus familiaris; how it was run: as §2
Canis familiaris [23] = experiment: Mean arterial blood pressure was determined by intraduodenal administration of two dosages of 10 mg/kg of compound in anesthetized dogs. Value was reported for experiment 2; type: functional, Canis lupus familiaris; how it was run: as §2
Canis familiaris [24] = experiment: Mean arterial blood pressure was determined by intraduodenal administration of two dosages of 10 mg/kg of compound in anesthetized dogs. Value was reported for experiment 3; type: functional, Canis lupus familiaris
Canis familiaris [25] = species on record: Canis familiaris; experiment: In vitro electrophysiological evaluation in canine cardiac ventricular muscle reported as maximum % change for conduction time(CT) at 0.1-10 uM concentration range; Minimal (<10% decrease or increase in CT).; type: functional, Canis lupus familiaris, Muscle tissue
How it was run: (§3)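 Canine right ventricle and papillary muscle strips in oxygenated Tyrode's solution, fitted with stimulating and recording electrodes. The extra-stimulus conduction-interval method was adapted for in vitro use. FRP and CT were read from a conduction-interval curve before and after various compound concentrations, and expressed as percent change from control. Compounds were taken from 10 mM deionized-water stock into Tyrode's. Each strip was used once as its own control.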

Canis familiaris [26] = species on record: Canis familiaris; experiment: In vitro electrophysiological evaluation in canine cardiac ventricular muscle reported as % change for the functional refractory period (FRP) at 10 uM at concentration range of 0.1-10 uM; parameters: species or system Canis lupus familiaris, Muscle tissue; how it was run: as §3
Canis familiaris [27] = species on record: Canis familiaris; experiment: In vitro electrophysiological evaluation in canine cardiac ventricular muscle reported as % change for conduction time(CT) at 10 uM at 0.1-10 uM concentration range; Minimal (<10% decrease or increase in CT).; type: functional, Canis lupus familiaris, Muscle tissue
Canis familiaris [28] = species on record: Canis familiaris; experiment: In vitro electrophysiological evaluation in canine cardiac ventricular muscle reported as maximum % change for functional refractory period (FRP) at 0.1-10 uM concentration range; concentration at which it occurred is 10 uM; parameters: species or system Canis lupus familiaris, Muscle tissue; how it was run: as §3
Canis familiaris [29] = species on record: Canis familiaris; experiment: In vitro electrophysiological evaluation in canine cardiac Purkinje fibres reported as percent change Vmax at 10 uM at concentration range of 0.1-10 uM; Minimal (<10% decrease or increase in V max).; type: functional; conditions: Canis lupus familiaris, Purkinje fiber
How it was run: (§4)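 Canine cardiac Purkinje fibres, intracellular microelectrode recording, paced at a basic cycle length of 1 s. APD95 and Vmax read simultaneously. Compound: 10 mM stock in deionized water, diluted into Tyrode's solution, tested over the stated concentration range. Each fibre used once as its own control. Result is % change from control, given at 10 µM or as the maximum with its concentration. M = <10% decrease or an increase in Vmax.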

Canis familiaris [30] = species on record: Canis familiaris; experiment: In vitro electrophysiological evaluation in canine cardiac Purkinje fibres reported as percent change Vmax at 10 uM at concentration range of 1-100 uM.; type: functional; conditions: Canis lupus familiaris, Purkinje fiber; how it was run: as §4
Canis familiaris [31] = species on record: Canis familiaris; experiment: In vitro electrophysiological evaluation in canine cardiac Purkinje fibres reported as percent change Vmax at 10 uM at concentration range of 1-100 uM; Minimal (<10% decrease or increase in V max).; type: functional; conditions: Canis lupus familiaris, Purkinje fiber; how it was run: as §4
Canis familiaris [32] = species on record: Canis familiaris; experiment: In vitro electrophysiological evaluation in canine cardiac Purkinje fibres reported as percent change Vmax at concentration range of 1-100 uM; conduction block; type: functional; conditions: Canis lupus familiaris; Purkinje fiber; how it was run: as §4
Canis familiaris [33] = species on record: Canis familiaris; experiment: In vitro electrophysiological evaluation in canine cardiac Purkinje fibres reported as percent change Vmax at concentration range of 0.1-10 uM; Minimal (<10% decrease or increase in V max).; type: functional; conditions: Canis lupus familiaris; Purkinje fiber; how it was run: as §4
Canis familiaris [34] = species on record: Canis familiaris; experiment: In vitro electrophysiological evaluation in canine cardiac Purkinje fibres reported as % change for action potential duration at a concentration of 10 uM; type: functional, Canis lupus familiaris, Purkinje fiber; how it was run: as §4
Canis familiaris [35] = species on record: Canis familiaris; experiment: In vitro electrophysiological activity in canine cardiac occurred is 100 uM; type: functional, Canis lupus familiaris, Heart
Canis familiaris [36] = species on record: Canis familiaris; experiment: In vitro electrophysiological activity in canine cardiac occurred is 10 uM; type: functional, Canis lupus familiaris, Heart

For CC(=O)C(CC1C(=O)C2CCN1CC2)C(=O)c1ccc(Cl)cc1.Cl (stereo unspecified), the HR (Canis familiaris [1]) was 2%, the HR (Canis familiaris [2]) was -28% and the HR (Canis familiaris [3]) was -22%. The CT (Canis familiaris [4]) was 9%, the CT (Canis familiaris [5]) was 7% and the CT (Canis familiaris [6]) was 13%. For the same molecule, the CT (Canis familiaris [7]) was 3%, the CT (Canis familiaris [8]) was 0% and the CT (Canis familiaris [9]) was 8%. For the same molecule, the HR (Canis familiaris [10]) was 1%, the HR (Canis familiaris [11]) was -14% and the HR (Canis familiaris [12]) was -15%. For the same molecule, the “LV FRP” value (Canis familiaris [13]) was 4%, the “LV FRP” value (Canis familiaris [14]) was 11% and the “LV FRP” value (Canis familiaris [15]) was 11%. The “LV FRP” value (Canis familiaris [16]) was 1%, the “LV FRP” value (Canis familiaris [17]) was 18% and the “LV FRP” value (Canis familiaris [18]) was 15%. The Mean blood pressure (Canis familiaris [19]) was -6%, the Mean blood pressure (Canis familiaris [20]) was -16% and the Mean blood pressure (Canis familiaris [21]) was 7%. It also gave a Mean blood pressure (Canis familiaris [22]) of -5%, a Mean blood pressure (Canis familiaris [23]) of -4% and a Mean blood pressure (Canis familiaris [24]) of 7%. The CT (Canis familiaris [25]) was less than 10%, the FRP (Canis familiaris [26]) was 24% and the CT (Canis familiaris [27]) was less than 10%. It also gave an FRP (Canis familiaris [28]) of 24%, a Vmax (Canis familiaris [29]) of less than 10% and a Vmax (Canis familiaris [30]) of -10%. It also gave a Vmax (Canis familiaris [31]) of less than 10%, a Vmax (Canis familiaris [32]) of 100% and a Vmax (Canis familiaris [33]) of less than 10%. It also gave an APD95 (Canis familiaris [34]) of 23%, an APD95 (Canis familiaris [35]) of -16% and an APD95 (Canis familiaris [36]) of 23%.
